Measured values gathered from unrelated publications.
Protocols differ between the studies behind these lines. Converted amounts (≈) assume the structure as drawn.

SMILES	tested on	test	test system	setting	quantity	result
Cc1cc(NS(=O)(=O)c2ccc(N)cc2)no1	Salmonella enterica	microbial growth	ENTERITIDIS	20 h, pH 5.5	MIC	128 µg/mL (≈ 505 µM)
O=c1cc(-c2ccc(O)cc2)oc2cc(O)cc(O)c12	Helicobacter pylori	microbial growth, broth dilution	–	31.25 µg/mL	inhibition	100%
c1cncc(-c2cccc(Nc3nccc(NC4CCOCC4)n3)c2)c1	BJ	cell growth or viability, ATP luminescence	–	72 h	EC50	> 24 µM
O=C(N[C@H](CO)[C@H](O)c1ccc([N+](=O)[O-])cc1)C(Cl)Cl	Salmonella enterica	microbial growth	–	20 h, pH 7	MIC	2 µg/mL (≈ 6.19 µM)
COC(=O)c1cccc(Nc2nccc(NC3CCCCC3)n2)c1	BJ	cell growth or viability, ATP luminescence	–	72 h	EC50	> 17 µM
O=C(O)c1ccc(O)cc1	Helicobacter pylori	microbial growth, broth dilution	–	125 µg/mL	inhibition	100%
CN(C)[C@@H]1C(O)=C(C(N)=O)C(=O)[C@@]2(O)C(O)=C3C(=O)c4c(O)cccc4[C@@](C)(O)[C@H]3C[C@@H]12	Salmonella enterica	microbial growth	ENTERITIDIS	20 h, pH 7.2	MIC	2 µg/mL (≈ 4.5 µM)
CN(C)C/C=C/C(=O)Nc1cc2c(Nc3ccc(F)c(Cl)c3)ncnc2cc1O[C@H]1CCOC1	KB-C2	cell growth or viability, ATP luminescence	–	6 µM, 12 days, 3D culture	viability	92.7%
O=C(Nc1cncc(-c2nc3ccccc3o2)c1)c1ccc(N2CCNCC2)c([N+](=O)[O-])c1	BJ	cell growth or viability, ATP luminescence	–	–	EC50	> 20 µM
CCCCNc1ccnc(Nc2cccc(-c3cccnc3)c2)n1	BJ	cell growth or viability, ATP luminescence	–	72 h	EC50	> 17 µM
O=c1cc(-c2ccc(O)c(O)c2)oc2cc(O)cc(O)c12	Helicobacter pylori	microbial growth, broth dilution	–	1.95 µg/mL	inhibition	89.3%
CO/N=C(\C(=O)N[C@@H]1C(=O)N2C(C(=O)O)=C(CSc3nc(=O)c(=O)[nH]n3C)CS[C@H]12)c1csc(N)n1	Salmonella enterica	microbial growth	F98, TYPHIMURIUM	20 h, pH 7.2	MIC	0.125 µg/mL (≈ 0.225 µM)
c1ccc(-c2cccc(Nc3nccc(NC4CCCCC4)n3)c2)cc1	BJ	cell growth or viability, ATP luminescence	–	72 h	EC50	> 5 µM
